According to ChEMBL document CHEMBL4368909, “Identification of Dihydrofuro[3,4- d]pyrimidine Derivatives as Novel HIV-1 Non-Nucleoside Reverse Transcriptase Inhibitors with Promising Antiviral Activities and Desirable Physicochemical Properties” (J Med Chem, 2019):
Converted amounts (≈) assume the structure as drawn.

Legend:
[1] = test system: Human immunodeficiency virus 1; assay: Antiviral activity against HIV1 harboring reverse transcriptase E138K mutant infected in human MT4 cells assessed as reduction in virus-induced cytopathic effect after 5 days by MTT assay; assay type: functional, organism-based; conditions: Human immunodeficiency virus 1, MT4, 120 h
[2] = test system: Human immunodeficiency virus 1; assay: Resistance factor, ratio of EC50 for HIV1 harboring reverse transcriptase L100I mutant to EC50 for wild type HIV1; assay type: functional
How it was run: (§1)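 The resistance factor is the EC50 against the mutant strain divided by the EC50 against wild-type HIV-1. Both were measured in MT-4 cells by MTT read-out of protection from virus-induced cytopathicity.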

[3] = Selectivity ratio of CC50 for human MT4 cells to EC50 for HIV1 harboring reverse transcriptase Y188L mutant infected in human MT4 cells; assay type: toxicity, cell-based; conditions: read-out: Ratio CC50/EC50
[4] = Selectivity ratio of CC50 for human MT4 cells to EC50 for HIV1 3B infected in human MT4 cells; assay type: toxicity, cell-based; conditions: read-out: Ratio CC50/EC50
[5] = test system: Human immunodeficiency virus 1; assay: Resistance factor, ratio of EC50 for HIV1 harboring reverse transcriptase Y181C mutant to EC50 for wild type HIV1; assay type: functional; how it was run: as §1
[6] = Selectivity ratio of CC50 for human MT4 cells to EC50 for HIV1 harboring reverse transcriptase K103N mutant infected in human MT4 cells; assay type: toxicity, cell-based; conditions: read-out: Ratio CC50/EC50
[7] = Selectivity ratio of CC50 for human MT4 cells to EC50 for HIV1 harboring reverse transcriptase L100I mutant infected in human MT4 cells; assay type: toxicity, cell-based; conditions: read-out: Ratio CC50/EC50
[8] = test system: Human immunodeficiency virus 1; assay: Antiviral activity against HIV1 harboring reverse transcriptase Y181C mutant infected in human MT4 cells assessed as reduction in virus-induced cytopathic effect after 5 days by MTT assay; assay type: functional, organism-based; conditions: Human immunodeficiency virus 1, MT4, 120 h
[9] = test system: Human immunodeficiency virus 1; assay: Resistance factor, ratio of EC50 for HIV1 harboring reverse transcriptase E138K mutant to EC50 for wild type HIV1; assay type: functional; how it was run: as §1
[10] = test system: Human immunodeficiency virus 1; assay: Antiviral activity against HIV1 RES056 infected in human MT4 cells assessed as reduction in virus-induced cytopathic effect after 5 days by MTT assay; assay type: functional, organism-based; conditions: Human immunodeficiency virus 1, RES056, MT4, 120 h
[11] = test system: Human immunodeficiency virus 1; assay: Resistance factor, ratio of EC50 for HIV1 harboring reverse transcriptase F227L/V106A double mutant to EC50 for wild type HIV1; assay type: functional; how it was run: as §1
[12] = test system: Human immunodeficiency virus 1; assay: Antiviral activity against HIV1 harboring reverse transcriptase K103N mutant infected in human MT4 cells assessed as reduction in virus-induced cytopathic effect after 5 days by MTT assay; assay type: functional, organism-based; conditions: Human immunodeficiency virus 1, MT4, 120 h
[13] = test system: Human immunodeficiency virus 1; assay: Antiviral activity against wild type HIV1 3B infected in human MT4 cells assessed as reduction in virus-induced cytopathic effect after 5 days by MTT assay; assay type: functional, organism-based; conditions: Human immunodeficiency virus 1, 3B, MT4, 120 h
[14] = biological target: Human immunodeficiency virus type 1 reverse transcriptase (Human immunodeficiency virus 1, UniProt Q72547); assay: Inhibition of recombinant HIV1 reverse transcriptase using (DIG)-dUTP and biotin-labeled dNTPs as substrate after 1 hr by ELISA
[15] = Selectivity ratio of CC50 for human MT4 cells to EC50 for HIV1 RES056 infected in human MT4 cells; assay type: toxicity, cell-based; conditions: read-out: Ratio CC50/EC50
[16] = test system: Human immunodeficiency virus 1; assay: Resistance factor, ratio of EC50 for HIV1 harboring reverse transcriptase K103N mutant to EC50 for wild type HIV1; assay type: functional; how it was run: as §1
[17] = test system: Human immunodeficiency virus 1; assay: Antiviral activity against HIV1 harboring reverse transcriptase Y188L mutant infected in human MT4 cells assessed as reduction in virus-induced cytopathic effect after 5 days by MTT assay; assay type: functional, organism-based; conditions: Human immunodeficiency virus 1, MT4, 120 h
[18] = test system: Human immunodeficiency virus 2; assay: Antiviral activity against HIV2 ROD infected in human MT4 cells assessed as reduction in virus-induced cytopathic effect after 5 days by MTT assay; conditions: Human immunodeficiency virus 2, ISOLATE ROD, MT4, 120 h
[19] = Aqueous solubility of the compound at pH at 7 by HPLC analysis; assay type: physicochemical; conditions: buffer, pH 7
How it was run: (§2)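 Aqueous solubility read by HPLC in buffer at pH 2.0, 7.0 or 7.4.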

[20] = Selectivity ratio of CC50 for human MT4 cells to EC50 for HIV1 harboring reverse transcriptase E138K mutant infected in human MT4 cells; assay type: toxicity, cell-based; conditions: read-out: Ratio CC50/EC50
[21] = Aqueous solubility of the compound at pH at 2 by HPLC analysis; assay type: physicochemical; conditions: buffer, pH 2; how it was run: as §2
[22] = Selectivity ratio of CC50 for human MT4 cells to EC50 for HIV1 harboring reverse transcriptase Y181C mutant infected in human MT4 cells; assay type: toxicity, cell-based; conditions: read-out: Ratio CC50/EC50
[23] = Selectivity ratio of CC50 for human MT4 cells to EC50 for HIV1 harboring reverse transcriptase F227L/V106A double mutant infected in human MT4 cells; assay type: toxicity, cell-based; conditions: read-out: Ratio CC50/EC50
[24] = test system: Human immunodeficiency virus 1; assay: Antiviral activity against HIV1 harboring reverse transcriptase F227L/V106A double mutant infected in human MT4 cells assessed as reduction in virus-induced cytopathic effect after 5 days by MTT assay; assay type: functional, organism-based; conditions: Human immunodeficiency virus 1, MT4, 120 h
[25] = test system: Human immunodeficiency virus 1; assay: Antiviral activity against HIV1 harboring reverse transcriptase L100I mutant infected in human MT4 cells assessed as reduction in virus-induced cytopathic effect after 5 days by MTT assay; assay type: functional, organism-based; conditions: Human immunodeficiency virus 1, MT4, 120 h
[26] = Aqueous solubility of the compound in FASSIF by HPLC analysis; assay type: physicochemical; conditions: simulated gi fluid
How it was run: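 Solubility read by HPLC in fasted state simulated intestinal fluid (FaSSIF).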

[27] = test system: Human immunodeficiency virus 1; assay: Resistance factor, ratio of EC50 for HIV1 harboring reverse transcriptase Y188L mutant to EC50 for wild type HIV1; assay type: functional; how it was run: as §1
[28] = test system: MT4; assay: (§3) Cytotoxicity against human MT4 cells after 5 days by MTT assay; assay type: cell-based; conditions: mt4, 120 h
[29] = Aqueous solubility of the compound at pH at 7.4 by HPLC analysis; assay type: physicochemical; conditions: buffer, pH 7.4; how it was run: as §2
[30] = as §3; assay type: cell-based; conditions: MT4 cells
[31] = Sub-acute toxicity in Kunming mouse assessed as proximal convoluted tubule edema in kidney at 50 mg/kg/day, po administered for 2 weeks by hematoxylin and eosin staining-based assay; assay type: organism-based; conditions: in vivo, 336 h
How it was run: (§4)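 Mice were dosed orally at 50 mg/kg/day for 2 weeks and observed for behavioural abnormalities during treatment. Organs were then examined by hematoxylin–eosin staining.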

[32] = Sub-acute toxicity in Kunming mouse assessed as alveolar hemorrhage at 50 mg/kg/day, po administered for 2 weeks by hematoxylin and eosin staining-based assay; assay type: organism-based; conditions: in vivo, 336 h; how it was run: as §4
[33] = Sub-acute toxicity in Kunming mouse assessed as alveolar interstitial thickening at 50 mg/kg/day, po administered for 2 weeks by hematoxylin and eosin staining-based assay; assay type: organism-based; conditions: in vivo, 336 h; how it was run: as §4
[34] = Protein binding in rat plasma assessed as recovery rate at 1 uM after 5 hrs by LC/MS analysis; assay type: ADME, cell-free
How it was run: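 Equilibrium dialysis against plasma proteins: human plasma for line 1, Wistar rat plasma for line 2. Reference drug tested at 1 μM. Recovery rate reported alongside percent protein-binding rate.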

Structure (SMILES)	EC50 [1] [nM]	Ratio EC50 [2]	selectivity ratio [3]	selectivity ratio [4]	Ratio EC50 [5]	selectivity ratio [6]	selectivity ratio [7]	EC50 [8] [nM]	Ratio EC50 [9]	EC50 [10] [nM]	Ratio EC50 [11]	EC50 [12] [nM]	EC50 [13] [nM]	IC50 [14] [nM]	selectivity ratio [15]	Ratio EC50 [16]	EC50 [18] [nM]	EC50 [24] [nM]	EC50 [25] [nM]	solubility [26] [µg/mL]	further results
Cc1cc(C#N)cc(C)c1Oc1nc(NC2CCN(Cc3ccc(S(N)(=O)=O)cc3)CC2)nc2c1COC2	7.9	1.1	1810	9520	1.9	9220	8940	5.4	2.7	38	4.2	2.9	2.8	109	725	1	≥ 8370	12.7	3	8.42 (≈ 15.7 µM)	EC50 [17]: 15.2 nM; solubility [19]: 10.3 µg/mL (≈ 19.3 µM); selectivity ratio [20]: 3470; solubility [21]: 174 µg/mL (≈ 325 µM); selectivity ratio [22]: 5090; selectivity ratio [23]: 2270; Ratio EC50 [27]: 5.3; CC50 [28]: 27500 nM; solubility [29]: 5.68 µg/mL (≈ 10.6 µM)
Cc1cc(C#N)cc(C)c1Oc1nc(NC2CCN(Cc3cccc(C(N)=O)c3)CC2)nc2c1SCCC2	–	–	–	1140	–	–	–	–	–	1050	–	–	5.1	–	5.5	–	> 5800	–	–	–	CC50 at 120 h [30]: 5800 nM
Cc1cc(C#N)cc(C)c1Oc1nc(NC2CCN(Cc3ccc(S(C)(=O)=O)cc3)CC2)nc2c1COC2	7.8	1.8	3940	15900	2.5	15200	9050	4.9	4	41.6	3.7	2	1.9	77	752	1	> 27000	7.2	3.4	23.6 (≈ 44.2 µM)	EC50 [17]: 7.9 nM; solubility [19]: 1.37 µg/mL (≈ 2.57 µM); selectivity ratio [20]: 3990; solubility [21]: 164 µg/mL (≈ 307 µM); selectivity ratio [22]: 6320; selectivity ratio [23]: 4350; Ratio EC50 [27]: 4; CC50 [28]: 31300 nM; solubility [29]: < 1 µg/mL
Cc1cc(C#N)cc(C)c1Oc1nc(Nc2ccc(C#N)cc2)nc(N)c1Br [ETRAVIRINE]	9.7	–	–	–	–	–	–	14.5	–	45.4	–	–	5.1	–	–	–	–	19.7	6	13.2 (≈ 30.3 µM)	Activity [31]: Toxic; solubility ([19]; read-out: solubility): < 1 µg/mL; Activity [32]: Toxic; Activity [33]: Toxic; solubility ([29]; read-out: solubility): < 1 µg/mL
CC(=O)CC(c1ccccc1)c1c(O)c2ccccc2oc1=O (configuration not stated) [WARFARIN]	–	–	–	–	–	–	–	–	–	–	–	–	–	–	–	–	–	–	–	–	Drug recovery [34]: 107%
